# Compound activity as filed in PubChem.
# The list is not random: actives were taken first. Their share in the collection is about 0.74%.
# Tn7 DDE FP – inhibitors of Tn7 peptide binding to fibrin DD(E), primary screen, biochemical, fluorescence polarization, human fibrin, Tn7 probe; Fibrinogen beta chain (Homo sapiens), P02675; FP displacement of FITC-Tn7 peptide from fibrin DD(E); 0% = median of compound wells per plate; inhibition, % at 8.3 µM; 0.13% of 370,000 active; AID 720508, 2013;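 active = inhibition above the mean of compounds falling within the control limits plus 3 SD of them, cut at about 14% in these data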
#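 Assay system: human fibrin DD(E) protein / Input: 2 µM fibrin DD(E) / Benchmarks: high control of 10 µM Aha-Tn7 peptide / Measured by: fluorescence polarization of the labelled Tn7 tracer / Medium: Tris buffer with calcium and detergent, pH 7.8 / Timing: 10 min compound pre-incubation, 3 h probe incubation at room temperature / Repeats: one replicate per compound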
# Tn6 DDE FP – inhibitors of Tn6 peptide binding to fibrin DD(E), primary screen, biochemical, fluorescence polarization, human fibrin, Tn6 probe; Fibrin DD(E) TRITC-Tn6 fluorescence polarization displacement; inhibition, % at 8.3 µM; 0.21% of 370,000 active; AID 720509, 2013; Fibrinogen beta chain (Homo sapiens), P02675;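 active = inhibition above a per-campaign cutoff: mean of compounds within control limits plus 3 SD, cut at about 15% in these data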
# ASAP1 inh – inhibitors of human ASAP1 ArfGAP activity, primary screen, biochemical, fluorescence polarization. inhibition, % at 16.5 µM. 0.19% of 360,000 active. ASAP1-stimulated ARF1 GTP hydrolysis, GDP FP detection. Arf-GAP with SH3 domain, ANK repeat and PH domain-containing protein 1 (Homo sapiens), …. AID 624377, 2012; in the data active = inhibition above about 25%
# Target sequence (Q9ULH1 325-724 limits assumed): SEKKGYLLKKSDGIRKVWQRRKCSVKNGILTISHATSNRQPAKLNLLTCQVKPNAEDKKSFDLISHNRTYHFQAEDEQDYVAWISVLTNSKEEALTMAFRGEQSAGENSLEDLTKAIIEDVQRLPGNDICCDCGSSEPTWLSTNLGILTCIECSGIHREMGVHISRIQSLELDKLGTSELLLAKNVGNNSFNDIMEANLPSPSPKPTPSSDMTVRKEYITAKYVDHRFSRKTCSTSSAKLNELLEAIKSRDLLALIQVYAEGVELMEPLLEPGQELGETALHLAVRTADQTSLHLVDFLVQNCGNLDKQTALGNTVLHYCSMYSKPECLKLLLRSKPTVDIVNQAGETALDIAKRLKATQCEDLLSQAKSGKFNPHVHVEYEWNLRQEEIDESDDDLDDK
# ARFGAP1 inhibitor – inhibitors of rat ARFGAP1 GAP activity, primary screen, biochemical, fluorescence polarization, GDP tracer | inhibition, % at 16.5 µM | 0.26% of 360,000 active | ADP-ribosylation factor GTPase-activating protein 1 (Rattus norvegicus), Q62848 | Arfgap1-stimulated ARF1 GTP hydrolysis, GDP FP detection | AID 651572, 2012;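 active = inhibition above a per-plate limit, mean inhibition of low control wells plus 3 SD, cut at about 25% in these data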
# Target sequence (Q62848 1-136 limits assumed): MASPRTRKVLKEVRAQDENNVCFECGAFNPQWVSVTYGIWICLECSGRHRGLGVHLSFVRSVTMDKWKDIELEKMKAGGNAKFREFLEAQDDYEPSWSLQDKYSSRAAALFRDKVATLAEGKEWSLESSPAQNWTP
#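 Material: rat Arfgap1 GAP domain (His6, aa 1-136), purified enzyme. Also added: human ARF1(Δ1-17)-GTP substrate. Compound dosing: 16.5 µM single point, 1.26% DMSO. Timing: enzyme reaction 120 min at 25 °C after 20 min preincubation. Signal: GDP detection by fluorescence polarization. Read-out basis: percent inhibition of GAP-stimulated GDP formation, scaled between DMSO and no-Arfgap1 medians.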
# ASAP1 GAP conf – ASAP1 GAP activity inhibitors, confirmation, biochemical, fluorescence polarization, human, triplicate. 37% of 620 active. shares compounds with ASAP1 inh. ASAP1-stimulated Arf1 GTPase, GDP fluorescence polarization. AID 624431, 2012. inhibition, % at 16.5 µM;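 active = mean inhibition over triplicates exceeds the hit threshold derived for the earlier primary screening run, cut at about 25% in these data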
# ARFGAP1 confirm – ARFGAP1 inhibitor hit confirmation, biochemical, fluorescence polarization, triplicate. shares compounds with ARFGAP1 inhibitor. ARFGAP1-stimulated ARF1 GTP hydrolysis, GDP tracer FP. inhibition, % at 16.5 µM. 30% of 890 active. AID 651608, 2012;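 active = average inhibition over triplicates above the hit cutoff set in the earlier primary screen, cut at about 25% in these data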
# Numbers stand for hits; . = inactive; / = no result shown.
SMILES,Tn7 DDE FP,Tn6 DDE FP,ASAP1 inh,ARFGAP1 inhibitor,ASAP1 GAP conf,ARFGAP1 confirm
COc1ccc(OC)c(Nc2cc3ccccc3c(=O)[nH]2)c1,.,.,30,27,.,.
O=C(Oc1ccc(-c2cnc3ccccc3n2)cc1)c1cc([N+](=O)[O-])ccc1Cl,.,.,.,.,/,/
Cc1ccccc1/C=N/Nc1ccnc2cc(Cl)ccc12,.,.,50,92,94,149
COc1ccc(C(=O)Nc2ccc(OCC(F)(F)C(F)F)c(C(F)(F)F)c2)cc1OC,.,.,26,.,26,/
C[C@H]1CN([C@@H](C)CO)C(=O)CCCn2nncc2CO[C@@H]1CN(C)S(=O)(=O)c1cccs1,.,.,.,.,/,/
CCCCCCC12C(=Cc3cc4c(cc31)OCCO4)c1cc(OC)c(OC)cc1C(CC(=O)O)N2C(=O)OC (centres undefined),.,.,.,.,/,/
O=C(Nc1ccc(OCC(F)(F)C(F)F)c(C(F)(F)F)c1)c1ccc(Cl)cc1,.,.,.,.,/,/
O=C(NCc1ccncc1)C(=O)N/N=C/c1ccc(OCc2ccccc2)cc1,.,.,31,58,41,99
COc1ccccc1Nc1cc2cc(Br)ccc2c(=O)[nH]1,.,.,39,31,34,.
Clc1ccc(Cn2cc(/C=N/n3cnnc3)c3ccccc32)c(Cl)c1,.,.,44,60,51,77
COc1cc(/C=N\NC(=O)c2ccc(C)nc2)ccc1OC(=O)c1ccc2c(c1)OCO2,.,.,29,29,38,75
C[C@@H]1CC2=C(C(=O)OC(C)(C)O2)[C@H](c2ccc(F)cc2)O1,.,.,.,.,/,/
CCN(CC)CCOC(=O)c1ccc(N/C=C(/C#N)c2nc(-c3ccc(OC)c(OC)c3)cs2)cc1,.,.,71,115,184,196
COc1ccc(C2NC(=O)NC(c3ccccc3)=C2c2nc3ccccc3s2)cc1 (centres undefined),.,.,.,.,/,/
Nc1c(C(=O)O)ccc2c1C(=O)c1ccccc1C2=O,.,.,.,.,/,/
O=C(OCC(=O)N1CCN(S(=O)(=O)c2ccccc2)CC1)C1CCC1,.,.,.,.,/,/
CCCCNC(=O)c1onc(CSc2nc3ccccc3[nH]2)c1C(=O)NCCCC,.,.,.,.,/,/
CC1CCc2c(sc(NC(=O)c3ccco3)c2C(=O)O)C1 (centres undefined),.,.,27,.,.,/
COc1ccc(/C=C2\SC(=O)N(CC(=O)Nc3ccc(O)cc3)C2=O)cc1OC,.,.,.,.,/,/
Oc1ccccc1C=NNC(=S)NN=Cc1ccccc1O,.,.,32,55,58,71
CCOC1=C2CN(S(=O)(=O)c3ccccc3)[C@@H](c3ccccc3)C[C@H]2[C@H]2C(=O)N(c3ccccc3)C(=O)[C@H]2C1,.,.,.,.,/,/
Clc1ccc2c(N/N=C/c3ccc(Br)cc3)ccnc2c1,.,.,50,69,65,96
Cc1ccc(NC(=O)CN2C(=O)S/C(=C\c3cc(Cl)c(OCC(=O)O)c(Cl)c3)C2=O)cc1,.,.,65,37,75,/
O=C(N/N=C/C=C/c1ccc([N+](=O)[O-])cc1)c1cccs1,.,.,54,60,67,66
O=C(NC1(O)C(=O)c2ccccc2C1=O)c1ccccc1,.,.,53,37,.,.
SMILES,Tn7 DDE FP,Tn6 DDE FP,ASAP1 inh,ARFGAP1 inhibitor,ASAP1 GAP conf,ARFGAP1 confirm
CCOC(=O)N1CCN(C(=O)C[C@H]2C[C@@]3(C(=O)OC)C(=C[C@H](C(C)(C)C)O[C@@H]3C)N(Cc3ccc4c(c3)OCO4)C2=O)CC1,.,.,.,.,/,/
COc1cc(/C=N/NC(=O)c2ccc(O)cc2)ccc1OCC(=O)Nc1cccc([N+](=O)[O-])c1,.,.,30,71,42,75
O=C(O)CC1(CC(=O)Nc2cc(F)ccc2Cl)CCCCC1,.,.,25,.,.,/
Nc1ccc(Oc2cccc(Oc3ccc(N)cc3)c2)cc1,.,.,28,.,.,/
O=C(COC(=O)C1CC(=O)N(Cc2ccco2)C1)c1ccc(OC(=O)c2ccco2)cc1 (centres undefined),.,.,28,.,.,/
COc1ccc2c(c1)CC/C(=C\c1ccc(OC)c(Cn3nc(C)cc3C)c1)C2=O,.,.,46,29,56,.
COCCNC(=S)N(C)[C@H]1C[C@H]2c3[nH]c4c(-c5ccc6c(c5)OCO6)cccc4c3CCN2C(=O)[C@H]1[C@H](C)O,.,.,.,.,/,/
Cc1cc2oc3cc(NCCC4CCCN4C)ccc3c(=O)c2cc1C (centres undefined),.,.,28,31,38,30
C(=N\n1cnnc1)/c1cn(Cc2ccccc2)c2ccccc12,.,.,.,.,/,/
COc1ccccc1/C=N\Nc1cn[nH]c(=O)c1Cl,.,.,26,28,.,.
C=CCNc1nc(NCCCN2CCCC2=O)c2sc(-c3ccccc3)cc2n1,.,.,38,60,.,.
CC(C)(C)n1nc(C2CC2)cc1NC(=O)Nc1ccccc1,.,.,.,.,/,/
CCOC(=O)CSc1nc2sc3c(c2c(=O)n1-c1ccc(OC)cc1)CCN(C)C3,.,.,.,.,/,/
CCC(CC)C(=O)Nc1cccc(C(=O)Nc2ccc(S(N)(=O)=O)cc2)c1,.,.,.,.,/,/
CC(=O)C1=C(C)N(Cc2ccc(Br)cc2)C(=S)NC1c1cccc(Br)c1 (centres undefined),.,.,.,.,/,/
CCN(CC)CCOC(=O)c1ccc(NC(=O)c2cn(-c3ccccc3)nc2-c2cccs2)cc1,.,.,40,25,44,61
CCN1CCN(c2c(S(=O)(=O)c3ccc(Cl)cc3)cnc3ccccc23)CC1,.,.,.,.,/,/
Cc1cc(C)c2nc(N3C(=O)C(O)=C(C(=O)c4ccco4)C3c3cccc(O)c3)sc2c1 (centres undefined),.,.,26,25,39,39
COn1c(SC2CCCCC2)nc2ccccc2c1=O,.,.,74,.,.,/
CN(C)S(=O)(=O)c1ccc(Cl)c(C(=O)Nc2nc3ccccc3[nH]2)c1,.,.,.,.,/,/
CC12CCC(C(=O)NCc3ccccc3)(OC1=O)C2(C)C (centres undefined),.,.,.,.,/,/
